Bioassay records (PubChem)
WT yeast gro inh: growth inhibition of WT yeast, mitochondrial fusion screen; mitochondrial fusion phenotypic screen, WT strain; 190,000 compounds, 2.1% hits; inhibition, % at 10 µM; in the data active means inhibition above about 58%; tested in S. cerevisiae
NPY1 pot ag: potentiates or activates human NPY-Y1 receptor; activation, % at 3.6 µM; AID 1304; 220,000 compounds, 0.37% hits; NPY-Y1 expressing cells, potentiator/agonist activation; P25929; in the data active means activation above about 33%, passing the limit was not always enough;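 further: cells stimulated with NPY at EC10 then isoproterenol at EC100; 0% = low agonist plus stimulus and 100% = saturating agonist plus stimulus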
RAM network inh: yeast RAM network inhibition; AID 868; 190,000 compounds, 1.8% hits; S. cerevisiae dse1pr::URA3 reporter, 5-FOA growth OD615, 2 d; analog-sensitive cbk1-as2 kinase mutant strain; inhibition, % at 50 µM;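 active means inhibition above a set limit, 3 SD over mean compound inhibition, cut at about 8.4% in these data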;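 further: 0% = DMSO-only wells with no growth and 100% = 10 µM 1-NA-PP1 full growth; inhibition rescues growth on 5-FOA so higher OD means more RAM inhibition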
NPY2 pot ag: potentiates or activates human NPY-Y2 receptor; cells expressing NPY-Y2, potentiator/agonist read-out; AID 1359; P49146; activation, % at 3.6 µM; 220,000 compounds, 0.45% hits; in the data active means activation above about 27%;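 further: cells stimulated with NPY near EC25 plus isoproterenol at EC100; 0% = vehicle plus submaximal agonist and 100% = vehicle plus saturating agonist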
Target sequence (P49146 whole entry, looked up): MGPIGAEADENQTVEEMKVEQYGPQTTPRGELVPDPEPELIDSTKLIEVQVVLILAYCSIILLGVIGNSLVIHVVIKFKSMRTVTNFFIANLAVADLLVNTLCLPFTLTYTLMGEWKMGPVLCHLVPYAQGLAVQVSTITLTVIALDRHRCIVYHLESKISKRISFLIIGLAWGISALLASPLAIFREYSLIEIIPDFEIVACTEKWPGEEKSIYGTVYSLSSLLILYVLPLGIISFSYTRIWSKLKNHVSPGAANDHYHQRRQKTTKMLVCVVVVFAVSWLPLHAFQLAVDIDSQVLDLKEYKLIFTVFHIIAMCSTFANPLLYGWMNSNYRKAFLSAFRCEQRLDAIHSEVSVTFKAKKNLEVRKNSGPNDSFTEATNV
NPY Y2 blocker: blocks the human neuropeptide Y Y2 receptor | P49146 | NPY-Y2 expressing cells, antagonist mode | inhibition, % at 2.7 µM | 140,000 compounds, 0.99% hits | AID 793;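 further: 0% = vehicle with agonist challenge and 100% = reference antagonist with challenge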
NPY-Y1 antag: blocks the human neuropeptide Y Y1 receptor | inhibition, % at 3.6 µM | P25929 | 200,000 compounds, 1% hits | HEK293-CNG Y1 cells, membrane potential fluorescence; NPY at EC95, then isoproterenol;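 active means inhibition above the campaign mean inhibition of all tested compounds plus 3 SD, cut at about 20% in these data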;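 further: 0% = DMSO wells given NPY plus isoproterenol and 100% = isoproterenol alone without NPY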
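Material: Y1- and CNG-channel-expressing HEK293 cells / Probe or stimulus: NPY 25 nM then isoproterenol 1 µM plus Ro 20-1724 25 µM / Doses: 3.6 µM single dose, DMSO 0.4% / Schedule: compound incubation 1 h at room temperature, readout 45 min post-stimulation / Signal: membrane potential fluorescence / Benchmarks: isoproterenol-only wells as full block versus NPY-plus-isoproterenol wells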
NPY-Y1 ant conf: human NPY-Y1 antagonism, confirmation | shares compounds with NPY-Y1 antag | HEK293-CNG NPY-Y1, membrane potential fluorescence, cAMP; NPY challenge against isoproterenol-raised cAMP | inhibition, % at 3.6 µM | 1,200 compounds, 21% hits | AID 1254; in the data active means inhibition above about 20%;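 further: 0% = vehicle with agonist plus stimulus and 100% = stimulus alone without agonist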
NPY2 antag ctr: antagonizes human NPY-Y2, counter-screen to NPY-Y1 antagonists; shares compounds with NPY-Y1 antag; HEK293 NPY-Y2 CNG membrane potential fluorescence, antagonism; cells given NPY, then isoproterenol; inhibition, % at 3.6 µM; 1,200 compounds, 28% hits; AID 1255;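 further: 0% = DMSO with agonist challenge and 100% = reference antagonist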
* = called active by the depositor; . = not tested or not shown. This is a sample that favours compounds with a hit; in the whole collection about 4.9% have one here. Unless noted, no stated cut-off is given here; in the data, active means inhibition above about 17%; inactive means the rest.

SMILES	WT yeast gro inh	NPY1 pot ag	RAM network inh	NPY2 pot ag	NPY Y2 blocker	NPY-Y1 antag	NPY-Y1 ant conf	NPY2 antag ctr
O=C1/C(=C\c2ccc(Br)o2)Cc2ccccc21	7.0	-21.6	3.6	13.8	13.0	25.0*	15.5	7.5
Cc1cccc(Sc2c([N+](=O)[O-])ncn2C)c1	54.8	9.4	1.2	3.3	-1.0	2.8	.	.
CCOC(=O)c1c(NC(=O)c2cccs2)sc2c1CCCC2	15.6	-18.8	4.5	-14.0	2.9	1.3	.	.
COc1ccc(-c2nnc(NC(=O)c3ccc(S(=O)(=O)N4CCc5ccccc5C4)cc3)o2)cc1	-9.9	-9.1	6.7	-4.1	0.9	1.9	.	.
CC(C)(C)c1ccc(CSc2nnc(-c3ccccn3)n2Cc2ccco2)cc1	64.0*	-16.4	4.2	-15.8	16.1	21.1*	6.7	12.9
Cc1cc(C(=O)COc2ccccc2C(N)=O)c(C)n1C	0.9	-8.7	1.8	-12.7	.	1.2	.	.
CC(=O)Nc1ccccc1-c1nc2ccccc2nc1OCC(=O)c1ccc2ccccc2c1	28.6	-17.1	5.9	-0.3	12.9	20.7*	15.1	7.9
COC(=O)c1ccc(OCc2nc(N)nc(N3CCOCC3)n2)cc1	-4.1	2.4	4.8	6.1	1.6	0.6	.	.
COc1cccc(NC(=O)COC(=O)c2c3c(nc4ccccc24)CCC(C)C3)c1 (configuration not stated)	-30.8	-3.0	0.0	11.9	15.8	31.0*	2.9	4.3
CC(C)CC(c1nnnn1C(C)C)N1CCN(c2cccc(Cl)c2)CC1 (configuration not stated)	41.9	-2.0	1.3	-36.5	12.8	36.6*	12.9	5.3
COc1cc(/C=N/N=C(/N)c2nonc2N)cc(Br)c1OCc1cccc(C)c1	7.4	-19.4	5.6	-17.0	10.9	21.1*	14.8	13.7
COc1cc(C(F)(F)F)nc(-c2ccccn2)n1	22.8	10.5	0.5	-1.3	.	2.8	.	.
Cc1cc(C)c(CN2CCN(Cc3ccc(C)o3)C(CCO)C2)c(-n2cccn2)c1 (configuration not stated)	12.2	-9.3	0.7	-19.2	.	28.7*	7.5	7.1
Cc1ccccc1Nc1scc(-c2ccc(Cl)cc2)[n+]1-c1ccccc1C	59.4*	-6.0	3.6	-4.4	.	36.0*	9.0	11.2
COc1cccc(-c2nn(-c3ccccc3)cc2CN(C)Cc2c(C)nc3ccccn23)c1	29.8	-55.4	-0.9	-17.9	.	23.2*	12.0	15.9
N#Cc1ccc(C(=O)Nc2ccn(-c3ccccc3)n2)cc1	1.0	13.1	2.5	2.6	2.9	9.9	.	.
O=S(=O)(c1ccc2c(c1)OCCO2)N(Cc1ccc(F)cc1)Cc1nnc(-c2cccs2)o1	27.5	-4.7	3.2	-16.4	13.7	45.3*	13.5	8.2
Cc1ccc(C(=O)NCCNc2nc3cc(C)c(C)cc3cc2C)cc1	15.5	-27.7	-1.2	-13.9	.	32.9*	41.5*	65.1*
CCOC(=O)c1ccc(CNC(=O)CSc2nnnn2-c2ccc(Cl)cc2)o1	-19.7	-8.6	2.5	-14.5	8.3	20.4*	10.4	12.1
CN1CCN(C(=O)c2ccccc2-c2nc(-c3ccccc3)no2)CC1	-1.2	13.8	0.9	9.2	3.5	28.4*	-0.4	1.5
Cc1ccc(C)c(Cn2c(CO)nc3ccccc32)c1	4.1	-25.7	2.2	-38.8	6.8	20.6*	9.2	9.2
COc1cccc(C2=NOC(C(=O)NCc3ccc(F)cc3)C2)c1 (configuration not stated)	12.3	-54.8	1.8	-46.8	13.2	23.5*	14.6	23.8*
O=C(N=Nc1c(O)[nH]c2ccccc12)c1cccc(S(=O)(=O)N2CCCCC2)c1	-11.9	16.6	3.6	0.4	1.8	1.2	.	.
COc1ccc(C2Nc3ccccc3C(=O)N2c2ccccc2)cc1COc1ccccn1 (configuration not stated)	-17.6	7.5	0.8	-7.1	4.4	22.0*	9.7	7.2
CC1(C)CC(N2CCCC2)=CC(=[N+]2CCCCCC2)C1	0.7	-24.6	-1.5	3.3	.	26.4*	22.8*	11.5
SMILES	WT yeast gro inh	NPY1 pot ag	RAM network inh	NPY2 pot ag	NPY Y2 blocker	NPY-Y1 antag	NPY-Y1 ant conf	NPY2 antag ctr
Cc1ccccc1NC(=O)c1sc2nc3c(c(-c4ccco4)c2c1N)CCCC3	13.4	-8.2	4.8	-0.8	1.6	23.5*	2.4	3.9
CN(C)CCOc1ccc(C(C)(C)c2ccccc2)cc1	-4.4	9.4	0.8	-1.8	.	0.9	.	.
Clc1ccc(-n2nnnc2-c2cnc(-c3ccncc3)nc2-c2cccs2)cc1	38.2	-57.9	1.0	-29.6	15.1	33.6*	14.2	17.9*
CCOC(=O)CN1C(=O)N[C@H](c2ccc(Br)cc2)C(C(C)=O)=C1C	31.1	-16.2	-0.7	-9.2	11.4	23.6*	4.1	6.0
CCN(C(=O)c1ccc(C(C)(C)C)cc1)c1nnc(Cn2nnc3ccccc32)s1	46.0	-99.1	3.0	-64.2	4.5	31.1*	40.5*	16.4
CCCOc1ccc(N2C(=O)CC(N3CCN(S(=O)(=O)c4ccccc4)CC3)C2=O)cc1 (configuration not stated)	8.4	-2.9	2.4	-1.8	4.3	-0.5	.	.
CCCOC(=O)C(=O)NNc1ccccc1	57.6	4.3	0.6	9.1	.	2.6	.	.
CC1=CC(C)(C)N(C(=O)CNC2CCCCC2)c2cc(C)ccc21	5.8	-1.7	0.8	-5.2	.	24.6*	20.9*	6.6
Cc1cnc(CN(C)Cc2nc(Cc3cccc(C(F)(F)F)c3)no2)[nH]1	30.9	-0.7	-1.5	-2.0	.	2.2	.	.
Cc1cc2cc(C)c(NCCNC(=O)c3ccccc3)nc2cc1C	26.2	-58.8	-0.8	-53.2	.	45.5*	31.8*	37.3*
Fc1ccc(C(c2nnnn2Cc2ccco2)N2CCN(C3CCCCC3)CC2)cc1 (configuration not stated)	-5.7	-24.1	0.8	-4.3	13.1	28.9*	13.1	10.3
Nc1nn(-c2ccccc2)nc1C(=O)OCc1ccccc1F	16.4	-27.1	6.7	-15.0	.	30.1*	8.0	6.9
CO/N=C\C(=N\Nc1ccc(OC)cc1)C(=O)c1ccccc1	42.5	-63.2	5.0	-22.9	10.8	23.3*	6.5	8.6
Cc1cc(C)cc(OCc2nnc(SCC(=O)c3ccccc3)o2)c1	5.8	-56.7	8.2	-1.3	5.9	13.4	.	.
O=c1[nH]cc(C(F)(F)F)cc1NS(=O)(=O)c1ccc([N+](=O)[O-])cc1	-9.6	-8.9	0.7	6.9	.	2.9	.	.
Cc1ccc(-c2c[n+](CC(=O)c3ccc(Br)cc3)c3n2CCCCC3)cc1	10.7	-34.5	3.0	5.0	.	35.4*	52.0*	30.6*
CC1=CC(C)(C)n2c(O)c(N=N)c3cc(C)cc1c32	21.2	-58.7	1.0	-5.3	10.9	22.7*	13.7	21.6*
